Assay results taken from ChEMBL document CHEMBL3596120, “Discovery of natural alkaloid bouchardatine as a novel inhibitor of adipogenesis/lipogenesis in 3T3-L1 adipocytes” (Bioorg Med Chem, 2015).
Active and inactive are the calls of the source. The calls are words filed in the database; no cut-off is given here.

How the values were obtained:
[1] = Cytotoxicity against mouse 3T3L1 cells at 1 to 50 uM incubated for 1 to 9 days by LDH assay; type: cell-based; settings: 3t3-l1, 50 µM
Method in brief: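 3T3-L1 adipocytes seeded at 7 × 10^3 cells/well, then treated 24 h later with DMSO vehicle as control. LDH in media and in cell lysates measured with a commercial kit. Cytotoxicity = LDH released into medium / maximal LDH release × 100. Maximum: […]. Blank: medium without cells.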

[2] = Cytotoxicity against mouse 3T3L1 cells assessed effect on cell morphology at 1 to 50 uM incubated for 1 to 9 days by microscopy; type: cell-based; settings: 3t3-l1, 50 µM
3T3-L1 [3] = assay: Inhibition of adipogenesis in mouse 3T3L1 cells assessed as reduction in triglyceride content at 1 to 50 uM by colorimetric assay; type: functional, cell-based
3T3-L1 [4] = assay: Inhibition of adipogenesis in mouse 3T3L1 cells assessed as reduction in cell size at 1 to 50 uM by oil Red-O staining based microscopy; type: functional
Method in brief: (§1)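 After 3T3-L1 differentiation (IBMX/dexamethasone/insulin induction, insulin, then basal medium), cells were PBS-washed and fixed in 4% formalin for 60 min. Stained with filtered Oil Red O for 30 min at room temperature and imaged at 40× objective. Dye eluted with isopropanol and read at 510 nm. Three independent experiments.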

3T3-L1 [5] = assay: Inhibition of adipogenesis in mouse 3T3L1 cells assessed as reduction in lipid droplets at 1 to 50 uM by oil Red-O staining based microscopy; type: functional, cell-based; method in brief: as §1
3T3-L1 [6] = assay: Inhibition of adipogenesis in mouse 3T3L1 cells assessed as reduction in cell finger ring diameter size at 1 to 50 uM by oil Red-O staining based microscopy; type: functional; method in brief: as §1
3T3-L1 [7] = assay: Inhibition of adipogenesis in mouse 3T3L1 cells assessed as reduction in lipid content at 25 uM by colorimetric assay; type: functional
HepG2 [8] = assay: Cytotoxicity against human HepG2 cells at 1 to 100 uM by MTT assay; type: cell-based; settings: hepg2, 100 µM
Method in brief: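 HepG2 cells seeded at 7 × 10^3 cells/well. After 24 h, treated with 1, 10, 25, 50 or 100 µM; DMSO vehicle control. After the set time, MTT at 0.5 mg/mL was added for 4 h at 37 °C. Formazan dissolved in DMSO and read at 490 nm. Run in triplicate.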

HepG2 [9] = assay: Inhibition of oleic acid-induced adipogenesis in human HepG2 cells assessed as reduction in triglyceride content by colorimetric assay; type: functional, cell-based
Method in brief: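 HepG2 cells loaded with 0.5 mM oleic acid sodium, with or without compound. Lysed in 0.2% Triton X-100 in water and sonicated. TG measured colorimetrically and normalised to cellular protein. Blank: no oleate. Three independent experiments.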

3T3-L1 [10] = assay: Inhibition of adipogenesis in mouse 3T3L1 cells assessed as reduction in triglyceride content at 25 uM treated on day 0 to 3 by colorimetric assay; type: functional; settings: 3T3-L1, 0 h
3T3-L1 [11] = assay: Inhibition of adipogenesis in mouse 3T3L1 cells assessed as reduction in triglyceride content at 25 uM treated on day 3 to 6 by colorimetric assay; type: functional; settings: 3T3-L1, 72 h
3T3-L1 [12] = assay: Inhibition of adipogenesis in mouse 3T3L1 cells assessed as reduction in triglyceride content at 25 uM treated on day 6 to 9 by colorimetric assay; type: functional; settings: 3T3-L1, 144 h
3T3-L1 [13] = assay: Inhibition of adipogenesis in mouse 3T3L1 cells assessed as reduction in triglyceride content at 25 uM treated on day 0 to 3 by oil Red-O staining based microscopy; type: functional, cell-based; method in brief: as §1
3T3-L1 [14] = assay: Inhibition of adipogenesis in mouse 3T3L1 cells assessed as reduction in triglyceride content at 25 uM treated on day 0 to 6 by oil Red-O staining based microscopy; type: functional, cell-based; method in brief: as §1
3T3-L1 [15] = assay: Inhibition of adipogenesis in mouse 3T3L1 cells assessed as reduction in triglyceride content at 25 uM treated on day 0 to 9 by oil Red-O staining based microscopy; type: functional, cell-based; method in brief: as §1
3T3-L1 [16] = assay: Inhibition of adipogenesis in mouse 3T3L1 cells assessed as reduction in triglyceride content at 25 uM treated on day 3 to 6 by oil Red-O staining based microscopy; type: functional, cell-based; method in brief: as §1
3T3-L1 [17] = assay: Inhibition of adipogenesis in mouse 3T3L1 cells assessed as reduction in triglyceride content at 25 uM treated on day 3 to 9 by oil Red-O staining based microscopy; type: functional, cell-based; method in brief: as §1
3T3-L1 [18] = assay: Inhibition of adipogenesis in mouse 3T3L1 cells assessed as reduction in triglyceride content at 25 uM treated on day 6 to 9 by oil Red-O staining based microscopy; type: functional, cell-based; method in brief: as §1
3T3-L1 [19] = assay: Induction of cell cycle arrest in mouse 3T3L1 cells assessed as accumulation at G2/M phase at 1 to 50 uM by flow cytometry; type: functional, cell-based
3T3-L1 [20] = assay: Induction of cell cycle arrest in mouse 3T3L1 cells assessed as accumulation at G0/G1 phase at 1 to 50 uM after 24 hrs by flow cytometry; type: functional, cell-based
3T3-L1 [21] = assay: Induction of cell cycle arrest in mouse 3T3L1 cells assessed as accumulation at S phase at 25 uM after 24 hrs by flow cytometry (reference value: 18%); type: functional
3T3-L1 [22] = assay: Induction of cell cycle arrest in mouse 3T3L1 cells assessed as accumulation at G0/G1 phase at 25 uM after 24 hrs by flow cytometry (reference value: 42%); type: functional
3T3-L1 [23] = assay: Induction of cell cycle arrest in mouse 3T3L1 cells assessed as accumulation at G2/M phase at 25 uM after 24 hrs by flow cytometry (reference value: 29%); type: functional
[24] = Reduction in C/EBPbeta mRNA expression in mouse 3T3L1 cells after 72 hrs by RT-PCR method; type: functional, cell-based; settings: 3T3-L1
Method in brief: (§2)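 3T3-L1 preadipocytes grown in DMEM with 10% FBS at 37 °C under 5% CO2. Differentiation starts 2 days post-confluence (day 0) with IBMX, 100 ng/mL dexamethasone and insulin for 3 d, then insulin in 10% FBS/DMEM for 3 d, then basic medium for 3 d. Compound is added on day 0 and renewed at day 3. Vehicle control receives the same volume of DMSO.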

[25] = Reduction in C/EBPalpha mRNA expression in mouse 3T3L1 cells at 1 to 50 uM after 72 hrs by RT-PCR method; type: functional, cell-based; settings: 3T3-L1
[26] = Reduction in PPARgamma mRNA expression in mouse 3T3L1 cells at 1 to 50 uM after 72 hrs by RT-PCR method; type: functional, cell-based; settings: 3T3-L1; method in brief: as §2

## O=Cc1c(-c2nc3ccccc3c(=O)[nH]2)[nH]c2ccccc12
[1]
  Activity: Non-toxic
[2]
  Activity: Non-toxic
3T3-L1 [3]
  inhibition: Dose-dependent effect
3T3-L1 [4]
  inhibition: Active
3T3-L1 [5]
  inhibition: Active
3T3-L1 [6]
  inhibition: Active
3T3-L1 [7]
  inhibition at 25 µM: 50%
HepG2 [8]
  Activity: Non-toxic
HepG2 [9]
  inhibition: Dose-dependent effect
3T3-L1 [10]
  inhibition at 25 µM: 50%
3T3-L1 [11]
  inhibition at 25 µM: 30%
3T3-L1 [12]
  inhibition at 25 µM: < 10%
3T3-L1 [13]
  inhibition: Active
3T3-L1 [14]
  inhibition: Active
3T3-L1 [15]
  inhibition: Active
3T3-L1 [16]
  inhibition: Active
3T3-L1 [17]
  inhibition: Active
3T3-L1 [18]
  inhibition: Active
3T3-L1 [19]
  Activity: Active
3T3-L1 [20]
  Activity: Dose-dependent effect
3T3-L1 [21]
  Activity: 5%
3T3-L1 [22]
  Activity: 40%
3T3-L1 [23]
  Activity: 57%
[24]
  Activity: Dose-dependent effect
[25]
  Activity: Active
[26]
  Activity: Active
